High-throughput results as filed in PubChem.
An excerpt weighted towards active compounds, which were near 3% of everything screened.
NPY2 pot ag: human NPY-Y2 potentiation or agonism, primary screen; P49146; cells expressing NPY-Y2, potentiator/agonist read-out; activation, % at 3.6 µM; hit rate 0.45% among 220,000; in the data active = activation above about 27%;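 also: cells stimulated with NPY near EC25 plus isoproterenol at EC100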
NPY-Y1 antag: antagonists of human neuropeptide Y receptor Y1; HEK293-CNG Y1 cells, membrane potential fluorescence; NPY at EC95, then isoproterenol; P25929; inhibition, % at 3.6 µM; hit rate 1% among 200,000;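 active = inhibition above the campaign mean inhibition of all tested compounds plus 3 SD, cut at about 20% in these data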
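Test system – HEK293 Y1/CNG channel cell line · Also added – NPY agonist 25 nM, then isoproterenol 1 µM plus Ro 20-1724 25 µM · Compound dosing – one concentration, 3.6 µM, in 0.4% DMSO · Schedule – compound incubation 1 h at room temperature, readout 45 min post-stimulation · Technique – fluorescence, membrane potential probe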
Wee1 degr inh: human Wee1 degradation inhibition, primary screen; P30291; reporter increase, % at 5 µM; hit rate 1.2% among 220,000; HeLa Luc-Wee1K328M stability, luciferase luminescence; 100% = proteasome inhibitor MG132 effect;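 active = activation above the mean of all tested compounds plus 3 SD, set per screening run, cut at about 8.8% in these data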;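 also: cells exposed to compound for 20 h before luminescence read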
NPY Y2 blocker: blocks the human neuropeptide Y Y2 receptor. inhibition, % at 2.7 µM. NPY-Y2 expressing cells, antagonist mode. P49146. hit rate 0.99% among 140,000
NPY1 pot ag: human NPY-Y1 potentiation or agonism, primary screen; NPY-Y1 expressing cells, potentiator/agonist activation; activation, % at 3.6 µM; hit rate 0.37% among 220,000; in the data active = activation above about 33%, passing the limit was not always enough;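 also: cells stimulated with NPY at EC10 then isoproterenol at EC100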
Hsp70 act: transcriptional activators of Hsp70; HeLa Hsp70 promoter luciferase reporter, luminescence; scaled: vehicle 0, proteasome-inhibitor control 100%; hit rate 0.04% among 200,000; activation, % at 10 µM; AID 1203;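 active = activation above the mean across all tested compounds plus 3 SD, cutoff set per campaign, cut at about 5.5% in these data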
NPY1 antag conf: confirmation of human neuropeptide Y receptor Y1 antagonists; HEK293-CNG NPY-Y1, membrane potential fluorescence, cAMP; NPY challenge against isoproterenol-raised cAMP; AID 1254; inhibition, % at 3.6 µM; hit rate 21% among 1,200; shares compounds with NPY-Y1 antag; in the data active = inhibition above about 20%
NPY2 antag ctr: antagonizes human NPY-Y2, counter-screen to NPY-Y1 antagonists. AID 1255. inhibition, % at 3.6 µM. hit rate 28% among 1,200. HEK293 NPY-Y2 CNG membrane potential fluorescence, antagonism; cells given NPY, then isoproterenol. shares compounds with NPY-Y1 antag
Large screens that a line does not name were inactive (follow-up assays come after a bar, where shown). Rule as the data show it, unless noted: active = inhibition above about 17%; inactive = the rest.

Cn1ccnc1C1CCCCN1Cc1nc(-c2ccc3c(c2)OCO3)no1 (stereo not given)	NPY-Y1 antag 42 (no result: NPY Y2 blocker) | NPY1 antag conf 27 | NPY2 antag ctr inactive
N#Cc1c(-c2ccccc2Cl)noc1/C=C/Nc1ccc(C(=O)O)cc1	none (no result: NPY Y2 blocker)
c1ccc(COc2ccccc2CNC23CC4CC(CC(C4)C2)C3)cc1	NPY-Y1 antag 158 (no result: NPY Y2 blocker) | NPY1 antag conf 110 | NPY2 antag ctr 70
Nc1cc(-c2cccc(Br)c2)nn1Cc1ccccc1	none
C=C(Cl)COc1ccc2c(CCCC)cc(=O)oc2c1	NPY-Y1 antag 21, Wee1 degr inh 9.3 | NPY1 antag conf inactive | NPY2 antag ctr 24
N=c1c2c(-c3ccccc3)c(-c3ccccc3)n(Cc3ccco3)c2ncn1CCCN1CCOCC1	NPY-Y1 antag 56 (no result: NPY Y2 blocker) | NPY1 antag conf 44 | NPY2 antag ctr 39
COc1ccc(-c2cc(C(=O)Nc3ccccc3O)c3ccccc3n2)cc1OC	NPY-Y1 antag 27 (no result: NPY Y2 blocker) | NPY1 antag conf inactive | NPY2 antag ctr 23
O=C(NC(=S)Nc1ccc(Oc2ccccc2)cc1)c1ccc(Cl)cc1	NPY-Y1 antag 20 | NPY1 antag conf inactive | NPY2 antag ctr inactive
O=C(NC1CCCC1)C(c1ccco1)N(Cc1ccccc1)C(=O)c1csnn1 (stereo not given)	NPY-Y1 antag 30 | NPY1 antag conf inactive | NPY2 antag ctr inactive
O=C(C1=NN[C@@H]2C(=O)N(c3cccc(F)c3)C(=O)[C@H]12)c1ccc2ccccc2n1	none
CN1CCc2c(n(CC(O)CNCc3ccccc3)c3ccccc23)C1=O (stereo not given)	NPY-Y1 antag 22 (no result: NPY Y2 blocker) | NPY1 antag conf inactive | NPY2 antag ctr inactive
COc1ccccc1N(CC(=O)Nc1cccc(C(F)(F)F)c1)S(C)(=O)=O	none (no result: NPY Y2 blocker)
CCCCCCCCn1c2c(c(=N)c3ccccc31)CCC2	NPY-Y1 antag 99 (no result: NPY Y2 blocker) | NPY1 antag conf 77 | NPY2 antag ctr 74
COc1ccc(-c2n(CC(=O)OC3CC(C)CCC3C(C)C)c3ccccc3[n+]2C)cc1 (stereo not given)	NPY-Y1 antag 150 (no result: NPY Y2 blocker) | NPY1 antag conf 135 | NPY2 antag ctr 91
COc1ccc(C2c3[nH]c4ccccc4c3CCN2CCCn2cccn2)c(C)c1C (stereo not given)	NPY-Y1 antag 36 (no result: NPY Y2 blocker) | NPY1 antag conf inactive | NPY2 antag ctr 20
c1ccc(CCNc2nc(-c3ccncc3)nc3ccccc23)cc1	none (no result: NPY-Y1 antag, NPY Y2 blocker, Hsp70 act)
CCOc1ccccc1C1N=C(c2ccc(OC)cc2)CC(c2ccccc2O)N1 (stereo not given)	none (no result: NPY Y2 blocker)
Oc1ccc(-c2[nH]ncc2-c2cnn(-c3ccccc3)c2)c(O)c1	NPY-Y1 antag 25 (no result: NPY Y2 blocker) | NPY1 antag conf inactive | NPY2 antag ctr inactive
Cc1ccc(N(C)S(=O)(=O)c2cccc(C(=O)Nc3nnc(C4CC4)s3)c2)cc1	none (no result: NPY Y2 blocker)
O=C(Nc1cccc(C(F)(F)F)c1)c1ccc(Cn2cc(Br)cn2)o1	none
CC(C)(C)OC(=O)N1CCC[C@H]1c1nnc(SCc2ccc(Cl)cc2)o1	none (no result: NPY-Y1 antag, NPY Y2 blocker, Hsp70 act)
COc1ccc(-c2cc(C(=O)Nc3ccccc3N3CCOCC3)c3ccccc3n2)cc1OC	NPY-Y1 antag 30 (no result: NPY Y2 blocker) | NPY1 antag conf inactive | NPY2 antag ctr inactive
O=C(NCc1ccccc1Cl)c1ccc2nc[nH]c2c1	none
Cc1ccc(C(=O)N2c3ccccc3N(Cc3ccccc3)C(=O)C2(C)C)cc1	NPY-Y1 antag 30 | NPY1 antag conf inactive | NPY2 antag ctr inactive
COc1ccc(CCn2c(SCCN3CCCCC3)nc3ccccc3c2=O)cc1OC	NPY-Y1 antag 38 (no result: NPY Y2 blocker) | NPY1 antag conf inactive | NPY2 antag ctr 18
COc1cc(C=O)ccc1OCCOCCOc1ccccc1Cl	NPY-Y1 antag 21 | NPY1 antag conf inactive | NPY2 antag ctr inactive
CC(C)COCC(CN(Cc1ccccc1)c1ccccc1)N1CCCC1 (stereo not given)	NPY-Y1 antag 31 (no result: NPY Y2 blocker) | NPY1 antag conf inactive | NPY2 antag ctr inactive
CCNc1cc(N2CCOCC2)nc(SC)n1	none (no result: NPY Y2 blocker)
COc1ccc(OC)c2[nH]c(=O)c(CCNC(=O)C(C)C)cc12	none
